The target of data set [1] is T1, Receptor-interacting serine/threonine-protein kinase 2 (Homo sapiens, UniProt O43353). As to the kind of experiment: Inhibition of recombinant human RIPK2 incubated for 2 hr by ADP-Glo assay. The method, boiled down:
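IC50 values reported as the mean of two or three determinations ± standard deviation.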
Background: ADP-Glo first removes unused ATP, then detects ADP through luciferase.

The next data set has as its target T2, Activin receptor type-1 (Homo sapiens, UniProt Q04771).
T2 sequence (Q04771 whole entry): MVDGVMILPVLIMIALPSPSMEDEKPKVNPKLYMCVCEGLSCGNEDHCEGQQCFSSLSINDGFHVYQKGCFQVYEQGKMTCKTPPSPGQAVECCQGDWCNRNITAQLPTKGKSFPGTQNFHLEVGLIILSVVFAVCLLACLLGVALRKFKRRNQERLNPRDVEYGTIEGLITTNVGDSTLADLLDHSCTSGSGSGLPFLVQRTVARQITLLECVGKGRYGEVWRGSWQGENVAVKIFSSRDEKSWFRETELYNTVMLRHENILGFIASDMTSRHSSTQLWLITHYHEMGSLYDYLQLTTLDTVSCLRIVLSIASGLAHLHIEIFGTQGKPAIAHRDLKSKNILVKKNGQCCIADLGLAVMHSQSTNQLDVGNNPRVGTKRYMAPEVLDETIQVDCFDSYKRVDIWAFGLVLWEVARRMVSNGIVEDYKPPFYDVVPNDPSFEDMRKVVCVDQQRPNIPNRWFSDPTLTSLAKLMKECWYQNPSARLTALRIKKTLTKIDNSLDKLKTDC
The data set can be described thus: Inhibition of human ALK2 using casein as substrate in presence of 10 uM [gamma33P] ATP by kinase assay.

Data set [2] addresses T3, Activin receptor type-1 (Homo sapiens) (UniProt Q04771).
T3 sequence (whole entry): T2 sequence (Q04771 whole entry)
As to the kind of experiment: Inhibition of human ALK2 using casein as substrate at 10 uM in presence of 10 uM [gamma33P] ATP by kinase assay.

In data set [3] the target is Nucleotide-binding oligomerization domain-containing protein 2 (Homo sapiens) (UniProt Q9HC29). As to the kind of experiment: Inhibition of human NOD2 expressed in HEK293 cells coexpressing NFkappaB-SEAP reporter at 10 uM measured after 7 to 9 hrs by HEKBIue reporter assay. The format is cell-based. The settings on record: time 7-9 hrs. Background: A reporter such as luciferase makes a cellular process visible.

Data set [4] addresses T1, Receptor-interacting serine/threonine-protein kinase 2. The data set can be described thus: Inhibition of recombinant human RIPK2 at 10 uM incubated for 2 hr by ADP-Glo assay.
Data set [5] is described as follows: Permeability of the compound by PAMPA. The format is ADME.
Data set [6] can be described thus: Stability in mouse liver microsomes assessed as intrinsic clearance. Format: ADME, Microsome. On the technique in general: Liver microsomes are a subcellular fraction often used to study metabolism.
Data set [7] in a line: Clearance in C57BL/6 mouse at 10 mg/kg, ip by LC-MS/MS analysis. The format is ADME, organism-based. The following applies: in vivo. Summed up:
(§1)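 Single 10 mg/kg intraperitoneal dose formulated in 6% Captisol in water, given to 8-week-old female C57BL/6 mice, n = 5 mice per group; plasma concentrations followed over time to derive PK parameters.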

A short description of data set [8]: Stability in mouse liver microsomes assessed as half life. The format is ADME, Microsome.
Data set [9] can be described thus: Aqueous solubility of compound in PBS buffer at pH 7.4. Format: physicochemical. Summed up:
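Solubility measured in PBS buffer at pH 7.4.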

A short description of data set [10]: AUC in C57BL/6 mouse at 10 mg/kg, ip by LC-MS/MS analysis. Format: ADME, organism-based. More on the design: dose 10 mg/kg. The following applies: in vivo. The method, boiled down: as §1

pIC50: −log10 of the molar value. Calls of active or inactive are those of the source. The rule behind the calls is not given here.

Sequence of Nucleotide-binding oligomerization domain-containing protein 2 (Homo sapiens) (Q9HC29 whole entry, the tested form may be a part): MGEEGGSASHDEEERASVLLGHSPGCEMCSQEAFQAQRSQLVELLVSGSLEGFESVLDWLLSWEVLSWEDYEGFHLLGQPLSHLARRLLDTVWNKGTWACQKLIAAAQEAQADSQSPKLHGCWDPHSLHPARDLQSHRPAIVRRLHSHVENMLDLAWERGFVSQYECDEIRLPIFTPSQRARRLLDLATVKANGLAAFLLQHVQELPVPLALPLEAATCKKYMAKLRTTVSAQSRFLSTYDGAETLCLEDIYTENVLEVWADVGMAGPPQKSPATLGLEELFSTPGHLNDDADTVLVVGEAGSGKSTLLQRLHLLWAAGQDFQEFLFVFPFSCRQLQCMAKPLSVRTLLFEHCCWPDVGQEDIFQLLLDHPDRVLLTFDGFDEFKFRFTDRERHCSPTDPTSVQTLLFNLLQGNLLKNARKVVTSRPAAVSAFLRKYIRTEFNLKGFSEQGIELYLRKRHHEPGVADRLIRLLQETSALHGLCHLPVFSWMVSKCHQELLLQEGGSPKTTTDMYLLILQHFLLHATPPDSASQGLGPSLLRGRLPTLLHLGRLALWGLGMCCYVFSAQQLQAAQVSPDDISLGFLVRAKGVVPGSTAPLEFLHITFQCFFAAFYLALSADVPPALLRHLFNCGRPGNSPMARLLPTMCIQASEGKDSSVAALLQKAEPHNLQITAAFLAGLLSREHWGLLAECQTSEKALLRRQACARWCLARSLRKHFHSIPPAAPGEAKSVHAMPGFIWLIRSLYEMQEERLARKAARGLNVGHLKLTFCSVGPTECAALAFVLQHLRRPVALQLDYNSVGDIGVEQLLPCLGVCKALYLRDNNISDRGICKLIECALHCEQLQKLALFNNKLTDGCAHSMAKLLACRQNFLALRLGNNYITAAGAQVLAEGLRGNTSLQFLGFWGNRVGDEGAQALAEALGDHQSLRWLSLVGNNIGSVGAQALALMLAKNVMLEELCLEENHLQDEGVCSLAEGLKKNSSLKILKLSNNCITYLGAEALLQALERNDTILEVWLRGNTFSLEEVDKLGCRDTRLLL
T1 sequence (O43353 whole entry): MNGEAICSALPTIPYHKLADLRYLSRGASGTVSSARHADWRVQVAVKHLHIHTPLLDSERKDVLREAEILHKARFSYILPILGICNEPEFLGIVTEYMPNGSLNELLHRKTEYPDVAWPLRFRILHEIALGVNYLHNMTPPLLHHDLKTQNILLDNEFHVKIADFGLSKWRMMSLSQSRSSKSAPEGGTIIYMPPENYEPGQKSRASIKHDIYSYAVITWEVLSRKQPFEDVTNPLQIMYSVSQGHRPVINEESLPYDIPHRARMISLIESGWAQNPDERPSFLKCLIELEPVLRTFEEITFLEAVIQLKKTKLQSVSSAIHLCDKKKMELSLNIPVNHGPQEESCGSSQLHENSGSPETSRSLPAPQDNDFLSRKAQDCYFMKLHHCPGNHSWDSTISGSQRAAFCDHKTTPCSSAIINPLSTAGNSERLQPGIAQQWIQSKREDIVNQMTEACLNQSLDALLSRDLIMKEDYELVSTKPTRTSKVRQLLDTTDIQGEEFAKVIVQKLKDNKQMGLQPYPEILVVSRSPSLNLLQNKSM

In the case of `CCCS(=O)(=O)Nc1cc(-c2cc(-c3ccc(N4CCNCC4)cc3)cnc2N)cc(Cl)c1OC`, the negative-log IC50 (pIC50) (as a rule, the IC50 on a negative log10 scale, so that one unit is a factor of ten) in [1] was 7.68; on Activin receptor type-1, 6.69.

Turning to `CCCS(=O)(=O)N1CCOc2ccc(-c3cc(-c4ccc(N5CCNCC5)cc4)cnc3N)cc21`, the inhibition entry in [2] is “inactive”. In [1], the pIC50 was 7.11.

With `COc1cc(NS(C)(=O)=O)cc(-c2cc(-c3ccc(N4CCNCC4)cc3)cnc2N)c1`, the negative logarithm of the IC50 (pIC50) was 7.29 in data set [1] and 8.30 on Activin receptor type-1.

For `CCCS(=O)(=O)Nc1cc(-c2cc(-c3ccc(S(C)(=O)=O)cc3)cnc2N)ccc1OC`, the inhibition entry in data set [2] and in data set [3] was “inactive” each time. In addition, in [1], the pIC50 is 6.58.

With `COc1cc(NS(C)(=O)=O)cc(-c2cc(-c3ccc(N4CCNCC4)cc3)cnc2C)c1`, the pIC50 in data set [1] is 6.53; on Activin receptor type-1, 7.51.

Take `CCOc1cc(NS(=O)(=O)C(C)C)cc(-c2cc(-c3ccc(N4CCNCC4)cc3)cnc2N)c1`: the pIC50 in [1] was 7.68; at Activin receptor type-1, 6.52.

Turning to `CCCS(=O)(=O)Nc1cc(-c2cc(-c3ccc(N4CCNCC4)cc3)cnc2N)cc(OCC)c1OC`, the inhibition result in [4], in data set [2] and in data set [3] was “inactive” in each case.

With `COc1cc(-c2cc(-c3ccc(N4CCNCC4)cc3)cnc2C)cc(OC)c1OC`, in data set [3], the inhibition entry is “inactive”. Moreover, the negative-log IC50 (pIC50) in [1] is 7.00.

Take `CCCS(=O)(=O)Nc1ccc(-c2cc(-c3ccc(N4CCNCC4)cc3)cnc2C)cc1OC`: the inhibition result in [4] and in [2] was “inactive” in each case.

On to `COc1cc(NS(=O)(=O)C(C)C)cc(-c2cc(-c3ccc(N4CCNCC4)cc3)cnc2C)c1`, for which the values for the pIC50 (in data set [1]; on Activin receptor type-1) were 7.12 and 6.62, respectively.

As for `CCCS(=O)(=O)Nc1cc(-c2cc(-c3ccc(N4CCNCC4)cc3)cnc2N)cc(OC)c1OC`, the negative logarithm of the IC50 (pIC50) at Activin receptor type-1 was 7.24.

For `CCCS(=O)(=O)Nc1cc(OC)cc(-c2cc(-c3ccc(N4CCNCC4)cc3)cnc2N)c1`, the pIC50 was 7.85 in data set [1] and 8.05 on Activin receptor type-1.

As for `CCCS(=O)(=O)Nc1cc(-c2cc(-c3ccc(N4CCNCC4)cc3)cnc2N)cc(C)c1OC`, the results for the negative-log IC50 (pIC50) (in data set [1]; on Activin receptor type-1) were 7.39 and 6.40, respectively.

For `CCCS(=O)(=O)Nc1cc(-c2cc(-c3ccc(N4CCNCC4)cc3)cnc2N)ccc1OC`, the pIC50 in data set [1] is 7.49; on Activin receptor type-1, 5.45.

With `CCCS(=O)(=O)Nc1cc(-c2cc(-c3ccc(N4CCNCC4)cc3)cnc2N)ccc1C`, the pIC50 was 6.99 in [1] and 5.67 at Activin receptor type-1.

With `CC(C)Oc1cc(NS(=O)(=O)C(C)C)cc(-c2cc(-c3ccc(N4CCNCC4)cc3)cnc2N)c1`, the inhibition result in [2] is “inactive”. Besides, the negative logarithm of the IC50 (pIC50) in data set [1] is 7.74.

As to `CCCS(=O)(=O)N1CCc2ccc(-c3cc(-c4ccc(N5CCNCC5)cc4)cnc3N)cc21`, the inhibition entry in data set [2] is “inactive”. Also, the pIC50 in data set [1] is 6.73.

Take `CCCS(=O)(=O)Nc1cc(-c2cc(-c3ccc(N4CCNCC4)cc3)cnc2N)cc2c1OCCO2`: the inhibition result in [2] was “inactive”. Moreover, the negative logarithm of the IC50 (pIC50) in data set [1] is 6.28.

In the case of `CCCS(=O)(=O)Nc1cc(-c2cc(-c3ccc(N4CCNCC4)cc3)cnc2N)ccc1O`, the negative-log IC50 (pIC50) on Activin receptor type-1 is 6.41.

Regarding `CCCS(=O)(=O)Nc1cc(-c2cc(-c3ccc(N4CCNCC4)cc3)cnc2C)cc(F)c1OC`, the inhibition result in data set [2] is “inactive”.

On to `COc1cc(NS(=O)(=O)C(C)C)cc(-c2cc(-c3ccc(N4CCNCC4)cc3)cnc2N)c1`, for which the results for the pIC50 (in [1]; on Activin receptor type-1) were 7.89 and 7.96, respectively.

Consider `COc1cc(-c2cc(-c3ccc(N4CCNCC4)cc3)cnc2N)cc(F)c1OC`, for which the pIC50 at Activin receptor type-1 is 7.54.

For `COc1cc(NS(=O)(=O)c2ccccc2)cc(-c2cc(-c3ccc(N4CCNCC4)cc3)cnc2N)c1`, the negative logarithm of the IC50 (pIC50) in data set [1] was 7.64; at Activin receptor type-1, 8.30.

For the compound `CCCS(=O)(=O)Nc1cc(-c2cc(-c3ccc(N4CCNCC4)cc3)cnc2N)cc(OC)c1C`, the inhibition entry in [4] is “inactive”. Moreover, on Activin receptor type-1, the pIC50 was 6.45.

With `CCCS(=O)(=O)Nc1cc(OC)cc(-c2cc(-c3ccc(N4CCNCC4)cc3)cnc2C)c1`, the negative logarithm of the IC50 (pIC50) in data set [1] was 6.79; at Activin receptor type-1 it was 6.97.

With `CCS(=O)(=O)Nc1cc(OC)cc(-c2cc(-c3ccc(N4CCNCC4)cc3)cnc2C)c1`, the negative-log IC50 (pIC50) in [1] was 6.90; at Activin receptor type-1, 7.07.

As to `CCCS(=O)(=O)Nc1cc(-c2cc(-c3ccccc3S(C)(=O)=O)cnc2N)ccc1OC`, the inhibition result in data set [4], in data set [2] and in data set [3] was “inactive” each time.

As for `CCCS(=O)(=O)Nc1cc(-c2cc(-c3cccc(N4CCNCC4)c3)cnc2N)cc(F)c1OC`, the pIC50 in data set [1] was 7.96; on Activin receptor type-1, 6.28.

Turning to `CCCS(=O)(=O)Nc1cc(-c2cncc(-c3ccc(N4CCNCC4)cc3)c2)cc(F)c1OC`, the negative-log IC50 (pIC50) in data set [1] is 7.57.

Regarding `CCCS(=O)(=O)Nc1cc(-c2cc(-c3cccc(S(C)(=O)=O)c3)cnc2N)ccc1OC`, the inhibition entry in data set [2] is “inactive”. Moreover, in data set [1], the pIC50 is 6.99.

As for `CCCS(=O)(=O)NCc1cc(-c2cc(-c3ccc(N4CCNCC4)cc3)cnc2N)ccc1OC`, the pIC50 is 7.00 in data set [1] and 6.84 on Activin receptor type-1.

On to `CCCS(=O)(=O)Nc1cc(-c2cc(-c3ccc(N4CCNCC4)cc3)cnc2N)cc(F)c1OC`, for which, in data set [5], the permeability was 2.9 10^-6 cm/s. Besides, the CLint in data set [6] was found to be 27 µL/min/mg. In [7], the CL/F – broadly, the apparent clearance, not corrected for the fraction that reaches the circulation – was 59.7 mL/min/kg. Besides, the pIC50 in data set [1] was 7.80; on Activin receptor type-1, 6.46. Besides, in data set [8], the t1/2 is on record as 25.6 min. In [9], the solubility entry was “>= 100 uM”. Moreover, in data set [10], the exposure (AUC) (usually concentration integrated over time) was 2920 ng·h/mL.

The values above are taken from ChEMBL document CHEMBL4765350, “Receptor-interacting protein kinase 2 (RIPK2) and nucleotide-binding oligomerization domain (NOD) cell signaling inhibitors based on a 3,5-diphenyl-2-aminopyridine scaffold” (Eur J Med Chem, 2020).
